One may read the pKa as the pH at which an ionisable group is half protonated. A high value points to a weaker acid or stronger base. In general, Papp A→B refers to how fast a substance crosses the layer from the apical side. As a reminder, the AUC is the area under the concentration-time curve, a measure of exposure. A low value points to less exposure. As a reminder, the clearance is a measure of how efficiently the substance is removed, as volume per time. Usually Cmax stands for the maximum level reached in the sampled fluid or tissue. In general, bioavailability refers to dose-corrected exposure relative to a reference, in per cent. Read a low bioavailability as little systemic uptake. As usually defined, the half-life is how long it takes for the measured level to halve. High values mean slow loss, low ones fast loss. Usually logD stands for the decadic logarithm of the distribution of all forms, ionised or not, between an organic phase and buffer at a given pH. Broadly, the EC50 is the concentration needed to bring the measured effect to its halfway point. Broadly, the Ki is a dissociation constant, usually derived from enzyme kinetics or from competition with a known ligand. A word on the inhibition: it is the relative decrease from the control value, in per cent. A higher inhibition goes with a strong effect.

The source of these data is ChEMBL document CHEMBL2390952, “Novel triazolo-pyrrolopyridines as inhibitors of Janus kinase 1” (Bioorg Med Chem Lett, 2013).

Data set [1] is described as follows: Dissociation constant, pKa of the compound. The data set is classed as physicochemical.
The nature of data set [2]: Apparent permeability from apical to basolateral side in MDCK cells. Particulars: dog. In kind it is ADME, cell-based, Canis lupus familiaris. The procedure, abridged: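 MDCK cells grown in transwell culture. Apparent permeability measured in the apical-to-basolateral direction and reported as the arithmetic mean of at least two separate determinations.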
Data set [3] is described as follows: AUC in Sprague-Dawley rat at 5 mg/kg, po. In kind it is ADME, organism-based. Further details: dose 5 mg/kg, route oral. The following applies: plasma. The method in brief: (§1)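 Rat pharmacokinetics given as mean profiles from three animals. Values normalized to 1 mg/kg iv and 5 mg/kg po. Clearance is plasma clearance after iv dosing.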
A short description of data set [4]: Clearance in Sprague-Dawley rat at 1 mg/kg, iv. The data set is classed as ADME, organism-based. Also noted: dose 1 mg/kg, route intravenous. Particulars: in vivo. The procedure, abridged:
as §1

Data set [5] is described as follows: Cmax in Sprague-Dawley rat at 5 mg/kg, po. The data set is classed as ADME, organism-based. Further details: dose 5 mg/kg, route oral. Particulars: in vivo. The procedure, abridged:
as §1

Data set [6] in a line: Oral bioavailability in Sprague-Dawley rat at 5 mg/kg. The data set is classed as ADME, organism-based. The following applies: in vivo. The method in brief: as §1
The species entered for data set [7] is Homo sapiens. The data set is described as follows: Selectivity ratio of Ki for JAK2 (unknown origin) to Ki for JAK1 (unknown origin). The procedure, abridged:
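Biochemical JAK enzyme assay giving Ki, reported as the arithmetic mean of at least three separate determinations. Selectivity is taken as JAK2 Ki divided by JAK1 Ki.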

The nature of data set [8]: Half life in human liver microsomes. In kind it is ADME, Microsome. The procedure, abridged:
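Half-life measured by incubation with in vitro preparations of human liver microsomes.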

Data set [9] can be described thus: Lipophilicity, log D of the compound at pH 7.2. In kind it is physicochemical. Particulars: buffer. The method in brief:
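Log D determined experimentally at pH 7.2.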

Data set [10] deals with TF-1. The data set is described as follows: Selectivity ratio of EC50 for JAK2-mediated STAT5 phosphorylation in EPO-induced human TF1 cells to EC50 for JAK1-mediated STAT3 phosphorylation in IL6-induced human TF1 cells. The data set is classed as cell-based.
The target of data set [11] is T1, Tyrosine-protein kinase JAK1 (Homo sapiens, UniProt P23458). Description: Inhibition of JAK1-mediated STAT3 phosphorylation in IL6-induced human TF1 cells. The data set is classed as cell-based, TF-1.
Data set [12] addresses Tyrosine-protein kinase JAK2 (Homo sapiens, UniProt O60674). Description: Inhibition of JAK2 (unknown origin).
Data set [13] has as its target T1, Tyrosine-protein kinase JAK1. The data set is described as follows: Inhibition of JAK1 (unknown origin).
The target in data set [14] is T2, Serine/threonine-protein kinase D1 (Homo sapiens) (UniProt Q15139).
T2 sequence (whole entry): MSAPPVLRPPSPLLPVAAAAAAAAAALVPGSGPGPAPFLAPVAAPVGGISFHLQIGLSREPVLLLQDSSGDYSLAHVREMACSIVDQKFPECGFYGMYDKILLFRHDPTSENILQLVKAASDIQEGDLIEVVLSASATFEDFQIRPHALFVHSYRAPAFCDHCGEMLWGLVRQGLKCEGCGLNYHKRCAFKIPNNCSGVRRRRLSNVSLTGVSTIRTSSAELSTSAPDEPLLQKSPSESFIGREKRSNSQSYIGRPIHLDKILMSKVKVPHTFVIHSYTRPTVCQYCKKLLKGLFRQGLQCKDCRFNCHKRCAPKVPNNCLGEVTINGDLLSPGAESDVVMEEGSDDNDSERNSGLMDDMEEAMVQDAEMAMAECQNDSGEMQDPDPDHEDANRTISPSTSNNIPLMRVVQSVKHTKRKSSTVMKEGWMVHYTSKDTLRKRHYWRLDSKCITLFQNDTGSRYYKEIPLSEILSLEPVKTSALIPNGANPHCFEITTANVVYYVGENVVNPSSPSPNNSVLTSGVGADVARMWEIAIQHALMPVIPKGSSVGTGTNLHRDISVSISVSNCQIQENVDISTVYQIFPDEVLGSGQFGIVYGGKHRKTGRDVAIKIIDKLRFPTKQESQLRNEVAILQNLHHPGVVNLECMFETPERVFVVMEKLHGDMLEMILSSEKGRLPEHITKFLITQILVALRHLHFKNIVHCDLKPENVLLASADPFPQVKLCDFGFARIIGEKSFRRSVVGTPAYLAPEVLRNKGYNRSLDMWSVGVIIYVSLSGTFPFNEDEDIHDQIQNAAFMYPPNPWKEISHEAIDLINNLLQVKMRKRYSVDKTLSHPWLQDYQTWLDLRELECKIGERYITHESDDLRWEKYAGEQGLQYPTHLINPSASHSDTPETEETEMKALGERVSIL
Description: Inhibition of protein kinase D1 (unknown origin) relative to control. The following applies: concentration not given here. The method in brief:
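Kinase selectivity panel of 50 non-JAK kinases. […] Percent inhibition scored, and enzymes inhibited by more than 40% were counted.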

Data set [15] deals with T3, Tyrosine-protein kinase JAK3 (Homo sapiens, UniProt P52333).
T3 sequence (P52333 whole entry): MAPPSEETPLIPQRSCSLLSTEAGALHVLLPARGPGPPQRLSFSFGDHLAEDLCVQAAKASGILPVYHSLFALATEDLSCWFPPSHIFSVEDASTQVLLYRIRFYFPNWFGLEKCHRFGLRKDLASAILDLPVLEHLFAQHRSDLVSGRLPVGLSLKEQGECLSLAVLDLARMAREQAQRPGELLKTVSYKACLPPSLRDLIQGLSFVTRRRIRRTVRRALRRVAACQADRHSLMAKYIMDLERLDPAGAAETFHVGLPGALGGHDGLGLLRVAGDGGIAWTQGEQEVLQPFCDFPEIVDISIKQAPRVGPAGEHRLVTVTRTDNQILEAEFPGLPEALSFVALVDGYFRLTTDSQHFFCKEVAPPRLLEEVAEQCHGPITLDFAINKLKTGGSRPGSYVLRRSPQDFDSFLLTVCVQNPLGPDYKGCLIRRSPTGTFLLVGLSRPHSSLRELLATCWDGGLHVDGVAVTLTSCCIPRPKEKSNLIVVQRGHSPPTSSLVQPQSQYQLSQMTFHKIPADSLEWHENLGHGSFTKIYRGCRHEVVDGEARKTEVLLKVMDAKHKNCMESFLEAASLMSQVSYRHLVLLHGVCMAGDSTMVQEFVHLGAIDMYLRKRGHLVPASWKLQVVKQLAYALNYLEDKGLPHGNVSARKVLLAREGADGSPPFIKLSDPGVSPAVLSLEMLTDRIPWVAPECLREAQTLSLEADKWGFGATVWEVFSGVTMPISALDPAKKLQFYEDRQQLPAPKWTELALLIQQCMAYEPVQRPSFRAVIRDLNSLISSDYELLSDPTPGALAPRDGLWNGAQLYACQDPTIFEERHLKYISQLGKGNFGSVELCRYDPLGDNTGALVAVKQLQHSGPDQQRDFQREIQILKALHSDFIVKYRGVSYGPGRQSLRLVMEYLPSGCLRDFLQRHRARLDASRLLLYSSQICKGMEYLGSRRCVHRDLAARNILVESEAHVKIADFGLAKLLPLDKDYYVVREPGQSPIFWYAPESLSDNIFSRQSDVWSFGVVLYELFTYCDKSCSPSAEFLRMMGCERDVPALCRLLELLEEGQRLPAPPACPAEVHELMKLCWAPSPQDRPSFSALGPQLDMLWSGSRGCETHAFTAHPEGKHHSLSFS
The data set is described as follows: Inhibition of JAK3 (unknown origin).

The species entered for data set [16] is Homo sapiens. The data set is described as follows: Selectivity ratio of Ki for TYK2 (unknown origin) to Ki for JAK1 (unknown origin).
In data set [17] the target is Non-receptor tyrosine-protein kinase TYK2 (Homo sapiens, UniProt P29597). Description: Inhibition of TYK2 (unknown origin).
For data set [18], the species on record is Homo sapiens. The data set is described as follows: Selectivity ratio of Ki for JAK3 (unknown origin) to Ki for JAK1 (unknown origin).

Chain of Tyrosine-protein kinase JAK2 (O60674 whole entry): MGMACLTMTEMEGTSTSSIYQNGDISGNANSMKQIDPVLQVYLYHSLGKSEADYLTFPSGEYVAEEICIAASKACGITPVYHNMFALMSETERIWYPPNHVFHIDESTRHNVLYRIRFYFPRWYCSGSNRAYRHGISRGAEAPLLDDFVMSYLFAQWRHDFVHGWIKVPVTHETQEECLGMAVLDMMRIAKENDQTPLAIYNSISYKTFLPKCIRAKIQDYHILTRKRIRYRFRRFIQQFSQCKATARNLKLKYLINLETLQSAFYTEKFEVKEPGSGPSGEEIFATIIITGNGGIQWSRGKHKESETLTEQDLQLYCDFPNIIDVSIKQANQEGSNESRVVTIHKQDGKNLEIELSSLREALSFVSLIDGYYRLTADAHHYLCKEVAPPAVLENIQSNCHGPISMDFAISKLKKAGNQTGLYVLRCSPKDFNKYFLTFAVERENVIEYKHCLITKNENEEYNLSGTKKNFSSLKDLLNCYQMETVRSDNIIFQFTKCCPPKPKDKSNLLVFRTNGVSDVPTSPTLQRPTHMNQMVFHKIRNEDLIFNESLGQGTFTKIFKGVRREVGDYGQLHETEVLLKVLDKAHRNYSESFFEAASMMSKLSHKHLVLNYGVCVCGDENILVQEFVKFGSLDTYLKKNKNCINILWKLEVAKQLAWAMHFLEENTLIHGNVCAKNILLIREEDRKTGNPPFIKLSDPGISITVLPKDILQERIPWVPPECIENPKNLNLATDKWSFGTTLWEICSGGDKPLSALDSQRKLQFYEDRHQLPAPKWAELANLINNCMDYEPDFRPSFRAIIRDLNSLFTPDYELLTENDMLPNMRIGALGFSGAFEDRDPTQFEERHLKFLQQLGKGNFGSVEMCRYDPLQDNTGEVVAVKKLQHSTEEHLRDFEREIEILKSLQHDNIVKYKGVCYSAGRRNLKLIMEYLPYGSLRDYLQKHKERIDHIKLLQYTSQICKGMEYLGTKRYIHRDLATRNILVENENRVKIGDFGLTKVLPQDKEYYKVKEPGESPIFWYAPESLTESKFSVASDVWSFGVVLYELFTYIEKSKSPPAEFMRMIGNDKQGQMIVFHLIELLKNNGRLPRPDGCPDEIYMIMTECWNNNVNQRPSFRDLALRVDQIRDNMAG
T1 sequence (P23458 whole entry): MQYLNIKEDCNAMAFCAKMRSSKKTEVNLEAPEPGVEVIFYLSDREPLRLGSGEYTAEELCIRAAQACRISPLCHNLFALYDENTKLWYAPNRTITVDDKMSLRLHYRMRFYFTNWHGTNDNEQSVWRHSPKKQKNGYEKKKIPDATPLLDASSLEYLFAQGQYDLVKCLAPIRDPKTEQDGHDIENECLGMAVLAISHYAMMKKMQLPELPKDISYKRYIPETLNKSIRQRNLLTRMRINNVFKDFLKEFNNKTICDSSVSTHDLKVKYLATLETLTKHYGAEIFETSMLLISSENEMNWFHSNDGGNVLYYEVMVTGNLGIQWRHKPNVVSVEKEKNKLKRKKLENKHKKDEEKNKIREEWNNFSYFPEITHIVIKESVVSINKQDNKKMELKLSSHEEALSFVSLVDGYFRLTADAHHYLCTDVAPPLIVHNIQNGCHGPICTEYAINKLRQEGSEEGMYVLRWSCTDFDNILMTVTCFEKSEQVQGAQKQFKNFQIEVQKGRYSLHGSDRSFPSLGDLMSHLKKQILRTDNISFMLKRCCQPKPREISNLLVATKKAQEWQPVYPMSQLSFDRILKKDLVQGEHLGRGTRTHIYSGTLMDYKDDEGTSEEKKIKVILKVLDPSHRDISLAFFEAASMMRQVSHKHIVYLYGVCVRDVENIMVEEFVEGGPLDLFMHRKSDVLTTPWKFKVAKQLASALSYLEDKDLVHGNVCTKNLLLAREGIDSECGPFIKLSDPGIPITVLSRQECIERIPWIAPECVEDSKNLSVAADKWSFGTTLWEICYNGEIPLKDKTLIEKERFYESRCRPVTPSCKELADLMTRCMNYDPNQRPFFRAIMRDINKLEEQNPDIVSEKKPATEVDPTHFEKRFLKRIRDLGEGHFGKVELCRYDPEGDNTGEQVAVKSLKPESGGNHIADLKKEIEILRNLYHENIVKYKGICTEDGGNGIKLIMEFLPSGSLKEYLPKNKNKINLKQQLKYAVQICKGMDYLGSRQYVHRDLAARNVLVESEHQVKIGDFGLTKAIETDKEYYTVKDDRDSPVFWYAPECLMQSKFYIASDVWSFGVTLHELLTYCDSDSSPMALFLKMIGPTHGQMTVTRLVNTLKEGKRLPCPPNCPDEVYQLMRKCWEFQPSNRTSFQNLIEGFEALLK
Chain of Non-receptor tyrosine-protein kinase TYK2 (P29597 whole entry): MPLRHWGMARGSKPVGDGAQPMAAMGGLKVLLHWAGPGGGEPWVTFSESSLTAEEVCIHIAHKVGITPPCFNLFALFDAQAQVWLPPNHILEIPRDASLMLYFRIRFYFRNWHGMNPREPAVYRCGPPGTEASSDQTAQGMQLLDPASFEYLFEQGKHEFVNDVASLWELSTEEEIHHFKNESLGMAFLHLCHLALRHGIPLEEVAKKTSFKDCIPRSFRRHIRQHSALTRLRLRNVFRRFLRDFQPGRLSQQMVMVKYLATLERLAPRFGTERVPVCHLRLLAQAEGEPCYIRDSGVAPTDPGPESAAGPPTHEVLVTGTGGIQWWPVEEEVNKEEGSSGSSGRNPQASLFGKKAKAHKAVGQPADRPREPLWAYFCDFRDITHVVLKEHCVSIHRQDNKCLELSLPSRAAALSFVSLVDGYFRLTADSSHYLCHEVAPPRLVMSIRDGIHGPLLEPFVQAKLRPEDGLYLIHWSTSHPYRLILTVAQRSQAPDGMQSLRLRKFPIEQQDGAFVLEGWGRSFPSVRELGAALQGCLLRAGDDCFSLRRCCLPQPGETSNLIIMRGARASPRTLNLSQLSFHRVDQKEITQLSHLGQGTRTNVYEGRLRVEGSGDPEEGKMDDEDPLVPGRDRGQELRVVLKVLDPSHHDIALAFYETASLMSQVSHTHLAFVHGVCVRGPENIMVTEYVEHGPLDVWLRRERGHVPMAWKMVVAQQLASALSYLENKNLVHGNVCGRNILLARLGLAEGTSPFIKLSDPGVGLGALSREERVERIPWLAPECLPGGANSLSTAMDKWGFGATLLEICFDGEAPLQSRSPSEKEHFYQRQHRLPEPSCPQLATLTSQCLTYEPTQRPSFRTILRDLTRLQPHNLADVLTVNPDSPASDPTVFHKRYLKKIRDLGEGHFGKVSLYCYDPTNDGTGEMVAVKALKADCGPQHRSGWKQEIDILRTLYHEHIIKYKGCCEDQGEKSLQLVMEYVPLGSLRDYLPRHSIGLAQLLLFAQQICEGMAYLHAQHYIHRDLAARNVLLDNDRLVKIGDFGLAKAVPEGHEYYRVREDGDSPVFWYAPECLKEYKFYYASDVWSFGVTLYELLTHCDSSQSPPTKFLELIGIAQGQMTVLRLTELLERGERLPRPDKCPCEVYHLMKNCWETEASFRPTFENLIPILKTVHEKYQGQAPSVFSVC

Consider `N#CCC(=O)N1CCC[C@@H](n2cnc3cnc4[nH]ccc4c32)C1`, for which, in [1], the pKa was determined as 4.34. In data set [2], the Papp A→B is 0.3 ×10⁻⁶ cm/s.

With `CS(=O)(=O)N1CCC(n2nnc3cnc4[nH]ccc4c32)CC1`, in [3], the area under the curve (AUC) worked out at 18 µM·h. Further, in data set [4], the clearance stood at 16 mL/min/kg. For the same compound, in data set [5], the peak level (Cmax) was 4600 nM. In data set [6], this compound gave a bioavailability greater than 100%. For the same compound, the Ratio Ki in [7] amounted to 1.9. The half-life in data set [8] was 1.7 h. In addition, in [9], the logD worked out at 1.05. For the same compound, the Papp A→B in data set [2] was 13 ×10⁻⁶ cm/s. Besides, the Ratio EC50 in data set [10] was 4.8. The same compound returned a concentration for a half-maximal effect (EC50) in data set [11] of 249 nM. The Ki amounted to 12 nM in data set [12] and 6.2 nM in data set [13].

Consider `N#CCCN[C@H]1CC[C@H](n2nnc3cnc4[nH]ccc4c32)CC1`, for which the inhibition in [14] was 44%. The same compound came in with a Ki in [15] of 122 nM. In addition, the area under the curve (AUC) in [3] came to 1.4 µM·h. Also, in data set [4], the clearance amounted to 88 mL/min/kg. For the same compound, the Cmax in data set [5] was found to be 900 nM. Moreover, the bioavailability in [6] was found to be 44%. Also, in data set [8], the half-life was 2.3 h. Moreover, in [9], the logD worked out at 1.05. The apparent permeability from apical to basolateral (Papp A→B) in data set [2] turned out to be 7.2 ×10⁻⁶ cm/s.

As to `N#CCC(=O)N1CCC[C@@H](n2nnc3cnc4[nH]ccc4c32)C1`, the Ratio Ki in data set [16] and in data set [18] was greater than 10 each time. The values for the inhibition constant Ki in [17], in data set [15] and in data set [12] were 20 nM, 24 nM and 3.8 nM, respectively. The same compound had an AUC in data set [3] of 1 µM·h. Besides, the clearance in [4] was determined as 110 mL/min/kg. Also, the Cmax in data set [5] was 400 nM. In data set [6], this compound had a bioavailability of 41%. The same compound displayed a pH-dependent lipophilicity (logD) in [9] of 0.6. In [1], the pKa amounted to 1.96. Also, the apparent permeability from apical to basolateral (Papp A→B) in data set [2] amounted to 3.7 ×10⁻⁶ cm/s. Further, the Ratio EC50 in [10] came out at 6.8. In data set [11], this compound showed an EC50 of 114 nM.

With `COC(=O)N[C@H]1CC[C@H](n2nnc3cnc4[nH]ccc4c32)CC1`, the Ratio Ki in data set [7] worked out at 2.3. In data set [8], this compound gave a half-life of 4.8 h. In [9], this compound gave a logD of 2.08. Also, in data set [10], the Ratio EC50 came out at 4. The same compound showed an EC50 in [11] of 433 nM. Moreover, the values for the inhibitory constant (Ki) in [12] and in data set [13] were 27 nM and 12 nM, respectively.

For `CC1(n2nnc3cnc4[nH]ccc4c32)CCN(S(C)(=O)=O)CC1`, the Ratio Ki in [16] is greater than 10; in [18], greater than 10; in data set [7] it was 6.7. For the same compound, the Ki in data set [17] was 234 nM; in data set [15] it was 369 nM; in [12], 53 nM; in data set [13] it was 7.9 nM. This compound also came in with an AUC in data set [3] of 1 µM·h. This compound also had a clearance in data set [4] of 211 mL/min/kg. In data set [5], this compound yielded a maximum concentration (Cmax) of 700 nM. In addition, the bioavailability in [6] is 82%. In data set [8], this compound gave a half-life of 32 h. Further, the logD in [9] came out at 1.5. Also, the apical-to-basolateral permeability (Papp A→B) in data set [2] turned out to be 14 ×10⁻⁶ cm/s. Further, the Ratio EC50 in data set [10] came to 15. Besides, a half-maximal response in [11] (EC50) required 220 nM.

In turn, `N#CCCN1CCC(n2nnc3cnc4[nH]ccc4c32)CC1` returned an AUC in [3] of 1.8 µM·h. In [4], this compound registered a clearance of 44 mL/min/kg. The compound further returned a Cmax in data set [5] of 4900 nM. The compound further displayed a bioavailability in data set [6] of 28%. Moreover, the Ratio Ki in data set [7] is 1.8. Also, in [8], the half-life was 1.9 h. In [9], this compound had a log distribution coefficient (logD) of 1.12. In addition, the Papp A→B in [2] turned out to be 17 ×10⁻⁶ cm/s. In addition, in [10], the Ratio EC50 was 4.6. In data set [11], this compound displayed a concentration giving a half-maximal response (EC50) of 138 nM. In addition, the inhibitory constant (Ki) in data set [12] came to 3.7 nM; in data set [13], 2.1 nM.
